Records with an inconclusive call do not appear.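 The calls were made as follows, unless noted: active = growth inhibition above 25% in both replicates, a cutoff set 3 SD above the mean; inconclusive = above 25% in only one replicate; inactive = the rest.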
Tests used:
[1] = S. cerevisiae growth inhibition in permissive medium (OD615), pilot counter-assay for S. cerevisiae lifespan shortening project, permissive growth control (AID 705); details: OD615, 24 h, at 10 µM, stronger effect = higher value
How it was run: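 assay system = Saccharomyces cerevisiae strain carrying genetically modified DeaD replicative-lifespan system | technique = absorbance (optical density) at 615 nm | buffer or medium = permissive raffinose/galactose medium | timing = cells pre-grown 4 h, then 24 h compound exposure, 30 °C humidified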

[2] = S. cerevisiae growth inhibition in restrictive medium, OD615, pilot screen, restrictive growth control, yeast lifespan reduction project (AID 706;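 active = growth inhibition above a set limit, 3 SD over mean compound inhibition, in both replicates, cut at about 43% in these data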;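 also: modified DeaD lifespan yeast strain shifted to restrictive glucose medium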); details: OD615, 48 h, at 10 µM, stronger effect = higher value
How it was run: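 System: modified S. cerevisiae. Buffer or medium: CSMM-D glucose medium. Incubation: 4 h pre-growth plus 48 h compound exposure, 30 °C. Detection: absorbance (optical density) measured at 615 nm.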

[3] = doxorubicin toxicity protection in MRP-1 cells – H69AR cells, CellTiter-Glo, duplicate, MRP-1 activator project, pilot screen (AID 807;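 active = viability increase at or above a cutoff of the median across tested compounds plus 3 SD, cut at about 8.5% in these data, passing the limit was not always enough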;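 also: compound pretreatment 18-22 h then 72 h combined with doxorubicin; 0% = doxorubicin alone and 100% = vehicle without doxorubicin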); details: H69AR viability with doxorubicin, CellTiter-Glo luminescence; at 10 µM; stronger effect = higher value
[4] = viability of HCT116 without oncogenic beta-catenin – human colon tumor cells, pilot screen (AID 823;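 active = cell viability at or below a set limit in both duplicate runs, the limit being the all-compound median minus 4 SD, cut at about 23% in these data, passing the limit was not always enough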;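 also: 0% = wells killed by 20 µM Hyamine and 100% = untreated DMSO cell wells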); details: HCT116 beta-catenin knockout viability, CellTiter-Glo, 60 h; at 10 µM; stronger effect = lower value
[5] = viability of PTEN-null HCT116 cells – cell-based, HCT116 clonal line, CellTiter-Glo, pilot screen (AID 824;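 active = viability at or below 27.92% in each of two runs, the all-compound median minus 4 SD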;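 also: 0% = 20 µM Hyamine control and 100% = vehicle cell control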); details: HCT116 PTEN-deleted viability, 60 h, at 10 µM, stronger effect = lower value
[6] = RAM pathway blockade in budding yeast – dse1pr::URA3 reporter, 5-FOA selection, pilot screen (AID 869;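 active = inhibition over a set limit, the all-compound mean plus 3 SD, in both replicate runs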;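 also: 0% = DMSO wells with no growth and 100% = 10 µM 1-NA-PP1 with full growth; RAM network block rescues cells from 5-FOA so hits raise OD615 growth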); details: S. cerevisiae dse1pr::URA3 5-FOA growth, OD615, 2 d; at 10 µM; stronger effect = higher value; strain carries analog-sensitive mutant Cbk1 kinase
[7] = RAM signaling pathway blockade in yeast – S. cerevisiae, Pdr1DBD-CYC8 efflux-inhibited sensitized strain, primary screen (AID 1298;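 active = RAM network inhibition above 8.4% in each of two replicates, 3 SD over the compound average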;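 also: 0% = DMSO untreated cells without growth and 100% = 10 µM 1-NA-PP1 full growth; higher means more yeast growth rescued from 5-FOA killing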); details: S. cerevisiae cbk1-as DSE1-URA3 strain, 5-FOA growth OD615, 2 d; at 50 µM; stronger effect = higher value

CC(C)(C)c1ccc(OCC(=O)N2CCN(C=O)CC2)cc1
inactive: growth inhibition [1] -6.68% | growth inhibition [2] -10.2% | viability increase [3] -2.64% | viability [4] 98.1% | viability [5] 100% | inhibition [6] 1.25% | RAM network inhibition [7] 0.67%

O=C(Nc1ccccc1)C1CC=CCC1C(=O)OCC1CCCO1 (stereo not given)
inactive: growth inhibition [1] -9.52% | growth inhibition [2] -20.7% | viability increase [3] 0.15% | viability [4] 102% | viability [5] 102% | inhibition [6] 2.69% | RAM network inhibition [7] 0.98%

COc1ccc(OC)c(Nc2cc(C)nc3nc(C)nn23)c1
inactive: growth inhibition [1] 0.505% | growth inhibition [2] -0.375% | viability increase [3] -5.35% | viability [4] 65.5% | viability [5] 57.4% | inhibition [6] 1.67% | RAM network inhibition [7] 5.24%

Cc1cc(OCC(=O)Nc2cc(-c3nn4c(C)nnc4s3)ccc2C)ccc1Cl
inactive: growth inhibition [1] 2.82% | growth inhibition [2] 27.5% | viability increase [3] -0.6% | viability [4] 95.6% | viability [5] 82% | inhibition [6] 2.49% | RAM network inhibition [7] 6.32%

Cc1cc(Cl)ccc1NC(=O)CSc1nnc(-c2ccncc2)n1Cc1ccco1
inactive: growth inhibition [1] 5.41% | growth inhibition [2] 25% | viability increase [3] 0.37% | viability [4] 92.5% | viability [5] 93.9% | inhibition [6] 1% | RAM network inhibition [7] 3.58%

CC(=O)c1cccc(NC(=O)c2cc(C)no2)c1
inactive: growth inhibition [1] -4.53% | growth inhibition [2] -12.4% | viability increase [3] -1.41% | viability [4] 98.9% | viability [5] 92.5% | inhibition [6] 1.26% | RAM network inhibition [7] -1.99%

CC1CC(C)CN(S(=O)(=O)c2cccc3cccnc23)C1 (stereo not given)
inactive: growth inhibition [1] -4.23% | growth inhibition [2] -6.44% | viability increase [3] -4.51% | viability [4] 87.9% | viability [5] 94.9% | inhibition [6] -0.45% | RAM network inhibition [7] 1.83%

Cc1ccc(C)n1-n1c(C)nc2scc(-c3cccs3)c2c1=O
inactive: growth inhibition [1] -13.1% | growth inhibition [2] 1.95% | viability increase [3] -3.42% | viability [4] 72.1% | viability [5] 71.6% | inhibition [6] 0.72% | RAM network inhibition [7] 2.2%

O=C(NCc1cccnc1)c1nnc(Cc2ccc(F)cc2)o1
inactive: growth inhibition [1] 7.17% | growth inhibition [2] 2.65% | viability increase [3] 2.16% | viability [4] 98.4% | viability [5] 103% | inhibition [6] 0.03% | RAM network inhibition [7] 3.62%

Cc1c(NC(=O)Oc2ccccc2)sc(=S)n1C
inactive: growth inhibition [1] 14.5% | growth inhibition [2] 34.4% | viability increase [3] -3.22% | viability [4] 102% | viability [5] 98.2% | inhibition [6] 1.32% | RAM network inhibition [7] 0.99%

Cc1cc(S(=O)(=O)N2CCN(c3ccc(F)cc3)CC2)c(C)s1
inactive: growth inhibition [1] -13.9% | growth inhibition [2] -7.43% | viability increase [3] -3.11% | viability [4] 60.9% | viability [5] 60.3% | inhibition [6] 1.69% | RAM network inhibition [7] 9.84%

N#CN=C1SCCS1
inactive: growth inhibition [1] -5.58% | growth inhibition [2] -14.9% | viability increase [3] -0.61% | viability [4] 103% | viability [5] 99% | inhibition [6] 1.71% | RAM network inhibition [7] 0.1%

Cc1ccc(-c2nc(CS(=O)CC(=O)NCCC(C)C)c(C)o2)cc1 (stereo not given)
inactive: growth inhibition [1] -6.7% | growth inhibition [2] -1.91% | viability increase [3] -0.71% | viability [4] 92.2% | viability [5] 95.8% | inhibition [6] 1.14% | RAM network inhibition [7] 3.42%

Cc1noc(NS(=O)(=O)c2ccc(NC(=O)COc3ccc(Cl)cc3Cl)cc2)c1C
inactive: growth inhibition [1] -2.93% | growth inhibition [2] 10.8% | viability increase [3] -0.49% | viability [4] 100% | viability [5] 98.6% | inhibition [6] 2.39% | RAM network inhibition [7] 7.51%

O=C(NC1CCCCCC1)C1C2C=CC3(CN(Cc4cccnc4)C(=O)C13)O2 (stereo not given)
inactive: growth inhibition [1] 0.045% | growth inhibition [2] 8.75% | viability increase [3] 0.68% | viability [4] 101% | viability [5] 107% | inhibition [6] 0.18% | RAM network inhibition [7] 1.44%

CCOC(=O)C1CCCN(C(=O)N2CCOCC2)C1 (stereo not given)
inactive: growth inhibition [1] -4.19% | growth inhibition [2] -5.3% | viability increase [3] -0.82% | viability [4] 97.6% | viability [5] 99.1% | inhibition [6] -0.095% | RAM network inhibition [7] 0.21%

COc1ccc(C2CCCN2C(=O)Nc2ccc(F)cc2)cc1OC (stereo not given)
inactive: growth inhibition [1] -6.66% | growth inhibition [2] -5.24% | viability increase [3] 1.33% | viability [4] 98.8% | viability [5] 88.2% | inhibition [6] 2.6% | RAM network inhibition [7] 3.45%

CC1=C(C(N)=O)C(c2ccccn2)n2nc(SCc3ccccc3Cl)nc2N1 (stereo not given)
inactive: growth inhibition [1] -4.42% | growth inhibition [2] -12.1% | viability increase [3] -1.33% | viability [4] 90.5% | viability [5] 83.3% | inhibition [6] 1.04% | RAM network inhibition [7] 0.26%

C=CCn1c(SCC(=O)NCc2ccco2)nc2sc3c(c2c1=O)CCC3
inactive: growth inhibition [1] -1.65% | growth inhibition [2] 0.995% | viability increase [3] -4.9% | viability [4] 98.6% | viability [5] 92.6% | inhibition [6] 2.48% | RAM network inhibition [7] 1.5%

CCCc1cc(=O)oc2cc3occ(C)c3cc12
inactive: growth inhibition [1] -10.3% | growth inhibition [2] 2.5% | viability increase [3] -2.52% | viability [4] 93.6% | viability [5] 97.6% | inhibition [6] 1.23% | RAM network inhibition [7] 4.79%

Cn1c(=O)oc2cc(S(=O)(=O)N3CCC(C(=O)NCc4cccs4)CC3)ccc21
inactive: growth inhibition [1] -3.54% | growth inhibition [2] 4.04% | viability increase [3] -0.3% | viability [4] 95.1% | viability [5] 90.2% | inhibition [6] 0.335% | RAM network inhibition [7] 1.5%

CCCNc1nc2c(c(=O)[nH]c(=O)n2C)n1Cc1ccc(F)cc1
inactive: growth inhibition [1] -1.32% | growth inhibition [2] -1.12% | viability increase [3] -2% | viability [4] 104% | viability [5] 92.9% | inhibition [6] 0.945% | RAM network inhibition [7] 0.57%

COc1ccc(N(CC(=O)N2CCN(C)CC2)S(C)(=O)=O)cc1OC
inactive: growth inhibition [1] -12% | growth inhibition [2] -9.76% | viability increase [3] -0.37% | viability [4] 90.8% | viability [5] 97.5% | inhibition [6] 0.64% | RAM network inhibition [7] 6.2%

Cc1ccc(-c2c(C(=O)N3CCOCC3)oc(=O)c3ccccc23)cc1
inactive: growth inhibition [1] -9.96% | growth inhibition [2] -6.92% | viability increase [3] -0.03% | viability [4] 95.6% | viability [5] 103% | inhibition [6] 1.33% | RAM network inhibition [7] 1.2%

CN(Cc1ccco1)C(=O)C(Cc1ccccc1)NS(=O)(=O)c1ccc2c(c1)CCC(=O)N2 (stereo not given)
inactive: growth inhibition [1] -11.9% | growth inhibition [2] -12.3% | viability increase [3] -4.4% | viability [4] 94.9% | viability [5] 84.4% | inhibition [6] 2.2% | RAM network inhibition [7] 3.45%
